Measured values from ChEMBL document CHEMBL1921722, “In vitro and in vivo evaluation of select kahalalide F analogs with antitumor and antifungal activities” (Bioorg Med Chem, 2011).
Active and inactive are the calls of the source. The rule behind the calls is not given here.

Experiments:
CAKI-1 [1] = assay: Cytotoxicity against human Caki1 cells by sulforhodamine B assay; assay type: functional
Procedure, shortened: (§1)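 Run at NCI in the DTP 60-cell-line human tumor panel by standard procedure. Compounds were first screened at a single concentration, then tested at five tenfold-spaced concentrations. GI50 is the concentration reducing treated-cell growth to half that of untreated controls; TGI is the concentration completely halting growth.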

CAKI-1 [2] = assay: Cytotoxicity against human Caki1 cells assessed as cell growth at 8 nM by sulforhodamine B assay relative to control; assay type: functional; conditions: read-out: Activity
SK-MEL-5 = assay: Cytotoxicity against human SK-MEL-5 cells assessed as cell growth at 80 nM by sulforhodamine B assay relative to control; assay type: functional; conditions: read-out: Activity
CAKI-1 [3] = assay: Cytotoxicity against human Caki1 cells assessed as cell growth at 800 nM by sulforhodamine B assay relative to control; assay type: functional; conditions: read-out: Activity
OVCAR-5 [4] = assay: Antitumor activity against human OVCAR5 cells xenografted in mouse assessed as tumor cell killing at 3.1 mg/kg, ip qd for 4 days by MTT assay; assay type: functional, organism-based; parameters: dose 3.1 mg/kg
SF-295 [5] = assay: Antitumor activity against human SF295 cells xenografted in mouse assessed as tumor cell killing at 3.1 mg/kg, ip qd for 4 days by MTT assay; assay type: functional, organism-based; parameters: dose 3.1 mg/kg
A498 = assay: Cytotoxicity against human A498 cells assessed as cell growth at 8 uM by sulforhodamine B assay relative to control; assay type: functional; conditions: read-out: Activity; procedure, shortened: as §1
NCI-H522 [6] = assay: Antitumor activity against human NCI-H522 cells xenografted in mouse assessed as tumor cell killing at 3.1 mg/kg, ip qd for 4 days by MTT assay; assay type: functional, organism-based; parameters: dose 3.1 mg/kg
UACC-62 [7] = assay: Cytotoxicity against human UACC62 cells assessed as cell growth at 8 nM by sulforhodamine B assay relative to control; assay type: functional; conditions: read-out: Activity
MDA-MB-435 [8] = assay: Antitumor activity against human MDA-MB-435 cells xenografted in mouse assessed as tumor cell killing at 3.1 mg/kg, ip qd for 4 days by MTT assay; assay type: functional, organism-based; parameters: dose 3.1 mg/kg
BT-549 = assay: Cytotoxicity against human BT549 cells assessed as cell growth at 800 nM by sulforhodamine B assay relative to control; assay type: functional; conditions: read-out: Activity; procedure, shortened: as §1
SF-268 [9] = assay: Cytotoxicity against human SF268 cells assessed as cell growth at 800 nM by sulforhodamine B assay relative to control; assay type: functional; conditions: read-out: Activity
OVCAR-5 [10] = assay: Cytotoxicity against human OVCAR5 cells by sulforhodamine B assay; assay type: functional; conditions: for TGI: read-out: pTGI (converted)
Procedure, shortened: (§2)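 NCI Developmental Therapeutics Program 60-cell-line human tumor panel screen, run at NCI. A single-concentration pre-screen was followed by a five-concentration dose-response in 10-fold steps. GI50 is the concentration that reduces growth of treated cells to half that of untreated control cells. TGI is the concentration that completely halts growth.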

CAKI-1 [11] = assay: Cytotoxicity against human Caki1 cells assessed as cell growth at 8 uM by sulforhodamine B assay relative to control; assay type: functional; conditions: read-out: Activity
NCI-H322M = assay: Cytotoxicity against human NCI-H322M cells assessed as cell growth at 800 nM by sulforhodamine B assay relative to control; assay type: functional; conditions: read-out: Activity
U-251 [12] = assay: Antitumor activity against human U251 cells xenografted in mouse assessed as tumor cell killing at 3.1 mg/kg, ip qd for 4 days by MTT assay; assay type: functional, organism-based; parameters: dose 3.1 mg/kg
CAKI-1 [13] = assay: Cytotoxicity against human Caki1 cells assessed as cell growth at 80 nM by sulforhodamine B assay relative to control; assay type: functional; conditions: read-out: Activity
OVCAR-3 = assay: Cytotoxicity against human OVCAR3 cells assessed as cell growth at 80 nM by sulforhodamine B assay relative to control; assay type: functional; conditions: read-out: Activity
PC-3 = assay: Cytotoxicity against human PC3 cells assessed as cell growth at 8 nM by sulforhodamine B assay relative to control; assay type: functional; conditions: read-out: Activity
CAKI-1 [14] = assay: Cytotoxicity against human Caki1 cells assessed as cell growth at 80 uM by sulforhodamine B assay relative to control; assay type: functional; conditions: read-out: Activity
UACC-62 [15] = assay: Antitumor activity against human UACC62 cells xenografted in mouse assessed as tumor cell killing at 3.1 mg/kg, ip qd for 4 days by MTT assay; assay type: functional, organism-based; parameters: dose 3.1 mg/kg
NCI-H23 = assay: Cytotoxicity against human NCI-H23 cells by sulforhodamine B assay; assay type: functional; conditions: for TGI: read-out: pTGI (converted); procedure, shortened: as §2
HOP-62 = assay: Cytotoxicity against human HOP62 cells assessed as cell growth at 8 uM by sulforhodamine B assay relative to control; assay type: functional; conditions: read-out: Activity
T47D = assay: Cytotoxicity against human T47D cells assessed as cell growth at 80 uM by sulforhodamine B assay relative to control; assay type: functional; conditions: read-out: Activity
IGROV-1 = assay: Cytotoxicity against human IGROV1 cells assessed as cell growth at 80 uM by sulforhodamine B assay relative to control; assay type: functional; conditions: read-out: Activity
SR = assay: Cytotoxicity against human SR cells assessed as cell growth at 80 uM by sulforhodamine B assay relative to control; assay type: functional; conditions: read-out: Activity
CCRF-CEM [16] = assay: Cytotoxicity against human CCRF-CEM cells assessed as cell growth at 800 nM by sulforhodamine B assay relative to control; assay type: functional; conditions: read-out: Activity
UACC-62 [17] = assay: Antitumor activity against human UACC62 cells xenografted in mouse assessed as tumor cell killing at 2.35 mg/kg, ip qd for 4 days by MTT assay; assay type: functional, organism-based; parameters: dose 2.35 mg/kg
U-251 [18] = assay: Antitumor activity against human U251 cells xenografted in mouse assessed as tumor cell killing at 2.35 mg/kg, ip qd for 4 days by MTT assay; assay type: functional, organism-based; parameters: dose 2.35 mg/kg
SF-295 [19] = assay: Antitumor activity against human SF295 cells xenografted in mouse assessed as tumor cell killing at 2.35 mg/kg, ip qd for 4 days by MTT assay; assay type: functional, organism-based; parameters: dose 2.35 mg/kg
CCRF-CEM [20] = assay: Cytotoxicity against human CCRF-CEM cells assessed as cell growth at 80 uM by sulforhodamine B assay relative to control; assay type: functional; conditions: read-out: Activity
SF-268 [21] = assay: Cytotoxicity against human SF268 cells assessed as cell growth at 80 uM by sulforhodamine B assay relative to control; assay type: functional; conditions: read-out: Activity
CCRF-CEM [22] = assay: Cytotoxicity against human CCRF-CEM cells assessed as cell growth at 8 uM by sulforhodamine B assay relative to control; assay type: functional; conditions: read-out: Activity
OVCAR-5 [23] = assay: Antitumor activity against human OVCAR5 cells xenografted in mouse assessed as tumor cell killing at 2.35 mg/kg, ip qd for 4 days by MTT assay; assay type: functional, organism-based; parameters: dose 2.35 mg/kg
CCRF-CEM [24] = assay: Cytotoxicity against human CCRF-CEM cells by sulforhodamine B assay; assay type: functional; procedure, shortened: as §1
CCRF-CEM [25] = assay: Cytotoxicity against human CCRF-CEM cells assessed as cell growth at 80 nM by sulforhodamine B assay relative to control; assay type: functional; conditions: read-out: Activity
CCRF-CEM [26] = assay: Cytotoxicity against human CCRF-CEM cells assessed as cell growth at 8 nM by sulforhodamine B assay relative to control; assay type: functional; conditions: read-out: Activity
NCI-H522 [27] = assay: Antitumor activity against human NCI-H522 cells xenografted in mouse assessed as tumor cell killing at 2.35 mg/kg, ip qd for 4 days by MTT assay; assay type: functional, organism-based; parameters: dose 2.35 mg/kg
MDA-MB-435 [28] = assay: Antitumor activity against human MDA-MB-435 cells xenografted in mouse assessed as tumor cell killing at 2.35 mg/kg, ip qd for 4 days by MTT assay; assay type: functional, organism-based; parameters: dose 2.35 mg/kg
[29] = read-out: pLC50 (the source's name) (converted)

## C/C=C1\NC(=O)[C@H](Cc2ccccc2)NC(=O)[C@@H](C(C)C)NC(=O)[C@@H]([C@@H](C)CC)NC(=O)[C@H](NC(=O)[C@H](NC(=O)[C@H](CCCNCc2ccc(F)c(C)c2)NC(=O)[C@H]2CCCN2C(=O)[C@H](NC(=O)[C@@H](NC(=O)[C@@H](NC(=O)[C@H](NC(=O)CCCC(C)C)C(C)C)[C@@H](C)O)C(C)C)C(C)C)[C@@H](C)CC)[C@@H](C)OC(=O)[C@H](C(C)C)NC1=O
CAKI-1 [1]
  GI50: 1450 nM
CAKI-1 [1]; [29]
  CC50: 4790 nM
CAKI-1 [1]; read-out: pTGI (converted)
  TGI: 2630 nM
CAKI-1 [2]
  growth at 0.008 µM: 130%
SK-MEL-5
  growth at 0.08 µM: 99%
CAKI-1 [3]
  growth at 0.8 µM: 103%
OVCAR-5 [4]
  Activity: inactive
SF-295 [5]
  Activity: inactive
A498
  growth at 8 µM: -92%
NCI-H522 [6]
  Activity: inactive
UACC-62 [7]
  growth at 0.008 µM: 103%
MDA-MB-435 [8]
  Activity: inactive
BT-549
  growth at 0.8 µM: 87%
SF-268 [9]
  growth at 0.8 µM: 63%
OVCAR-5 [10]
  GI50: 813 nM
  LC50: 3800 nM
  TGI: 1740 nM
CAKI-1 [11]
  growth at 8 µM: -86%
NCI-H322M
  growth at 0.8 µM: -90%
U-251 [12]
  Activity: inactive
CAKI-1 [13]
  growth at 0.08 µM: 150%
OVCAR-3
  growth at 0.08 µM: 88%
PC-3
  growth at 0.008 µM: 109%
CAKI-1 [14]
  growth at 80 µM: -56%
UACC-62 [15]
  Activity: inactive
NCI-H23
  GI50: 1410 nM
  LC50: 5250 nM
  TGI: 2750 nM
HOP-62
  growth at 8 µM: -93%
T47D
  growth at 80 µM: -13%
IGROV-1
  growth at 80 µM: -26%

## C/C=C1\NC(=O)[C@H](Cc2ccccc2)NC(=O)[C@@H](C(C)C)NC(=O)[C@@H]([C@@H](C)CC)NC(=O)[C@H](NC(=O)[C@H](NC(=O)[C@H](CCCNCc2ccc(N3CCOCC3)cc2)NC(=O)[C@H]2CCCN2C(=O)[C@H](NC(=O)[C@@H](NC(=O)[C@@H](NC(=O)[C@H](NC(=O)CCCC(C)C)C(C)C)[C@@H](C)O)C(C)C)C(C)C)[C@@H](C)CC)[C@@H](C)OC(=O)[C@H](C(C)C)NC1=O
SR
  growth at 80 µM: -7%
CCRF-CEM [16]
  growth at 0.8 µM: 128%
UACC-62 [17]
  Activity: inactive
U-251 [18]
  Activity: inactive
SK-MEL-5
  growth at 0.08 µM: 101%
SF-295 [19]
  Activity: inactive
CCRF-CEM [20]
  growth at 80 µM: -31%
SF-268 [21]
  growth at 80 µM: 18%
CCRF-CEM [22]
  growth at 8 µM: 82%
OVCAR-5 [23]
  Activity: inactive
CCRF-CEM [24]
  GI50: 22900 nM
CCRF-CEM [24]; [29]
  CC50: > 75900 nM
CCRF-CEM [24]; read-out: pTGI (converted)
  TGI: 39800 nM
A498
  growth at 8 µM: -51%
UACC-62 [7]
  growth at 0.008 µM: 102%
BT-549
  growth at 0.8 µM: 89%
SF-268 [9]
  growth at 0.8 µM: 90%
CCRF-CEM [25]
  growth at 0.08 µM: 123%
OVCAR-5 [10]
  GI50: 933 nM
  TGI: 2190 nM
NCI-H322M
  growth at 0.8 µM: -76%
CCRF-CEM [26]
  growth at 0.008 µM: 122%
OVCAR-3
  growth at 0.08 µM: 87%
PC-3
  growth at 0.008 µM: 90%
NCI-H522 [27]
  Activity: inactive
NCI-H23
  GI50: 1550 nM
  LC50: 6310 nM
  TGI: 3090 nM
MDA-MB-435 [28]
  Activity: inactive
HOP-62
  growth at 8 µM: -70%
T47D
  growth at 80 µM: -7%
IGROV-1
  growth at 80 µM: -30%
